Laboratory results as given in ChEMBL document CHEMBL5696442, “Discovery of type II inhibitors of TGFβ-activated kinase 1 (TAK1) and mitogen-activated protein kinase kinase kinase kinase 2 (MAP4K2)” (J Med Chem, 2015).

Key:
[1] = target: Cyclin-dependent kinase 10 (Homo sapiens) (UniProt Q15131); experiment: Inhibition of CDK10 Lys2 labeling site in human A-375 cells at 5 uM by KiNativ Profiling analysis relative to control; type: cell-based
Summary of the method: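 Intact A375 melanoma cells were treated with compound at 5 or 0.5 μM, then lysed. Lysate kinases were labeled with a lysine-reactive ATP or ADP-biotin probe (KiNativ). Inhibition is read as protection of each kinase labeling site from probe labeling.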

[2] = target: T1, Mitogen-activated protein kinase 13 (Homo sapiens) (UniProt O15264); experiment: Inhibition of p38 delta Lys2 labeling site in human A-375 cells at 0.5 uM by KiNativ Profiling analysis relative to control; type: cell-based
T1 sequence (whole entry): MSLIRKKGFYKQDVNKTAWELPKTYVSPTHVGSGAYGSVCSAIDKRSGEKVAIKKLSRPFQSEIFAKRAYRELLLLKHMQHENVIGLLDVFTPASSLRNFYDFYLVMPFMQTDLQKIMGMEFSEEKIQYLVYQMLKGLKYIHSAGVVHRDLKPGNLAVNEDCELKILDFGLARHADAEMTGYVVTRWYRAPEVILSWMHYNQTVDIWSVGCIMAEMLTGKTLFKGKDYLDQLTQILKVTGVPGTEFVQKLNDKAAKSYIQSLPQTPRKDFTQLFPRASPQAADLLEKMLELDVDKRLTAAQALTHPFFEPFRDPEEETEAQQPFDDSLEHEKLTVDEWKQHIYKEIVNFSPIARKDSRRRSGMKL

[3] = target: TRAF2 and NCK-interacting protein kinase (Homo sapiens) (UniProt Q9UKE5); experiment: Inhibition of ZC2/TNIK Lys2 labeling site in human A-375 cells at 0.5 uM by KiNativ Profiling analysis relative to control; type: cell-based
[4] = target: Casein kinase II subunit alpha (Homo sapiens) (UniProt P68400); experiment: Inhibition of CK2a1 Protein Kinase Domain in human A-375 cells at 0.5 uM by KiNativ Profiling analysis relative to control; type: cell-based
Casein kinase II subunit alpha (Homo sapiens), sequence (P68400 whole entry, looked up, the tested form may be a part): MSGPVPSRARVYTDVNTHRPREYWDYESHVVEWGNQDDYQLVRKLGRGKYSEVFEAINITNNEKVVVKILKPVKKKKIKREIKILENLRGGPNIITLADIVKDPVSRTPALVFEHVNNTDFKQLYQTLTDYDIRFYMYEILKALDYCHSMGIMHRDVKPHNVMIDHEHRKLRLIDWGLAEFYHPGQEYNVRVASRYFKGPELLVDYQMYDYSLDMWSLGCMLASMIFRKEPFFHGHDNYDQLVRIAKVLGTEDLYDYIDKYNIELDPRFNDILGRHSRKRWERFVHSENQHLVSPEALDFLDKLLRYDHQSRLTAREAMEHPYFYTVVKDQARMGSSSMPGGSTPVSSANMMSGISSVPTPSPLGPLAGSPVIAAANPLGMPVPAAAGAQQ
Summary of the method: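 Live A375 melanoma cells were treated with compound at 5 or 0.5 μM. The cells were then lysed, and the lysates were labeled with a lysine-reactive ATP or ADP-biotin acyl probe (KiNativ). Inhibition is the compound's protection of each kinase labeling-site peptide from probe labeling, relative to untreated control.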

[5] = target: Serine/threonine-protein kinase WNK2 (Homo sapiens) (UniProt Q9Y3S1); experiment: Inhibition of Wnk2 ATP Loop labeling site in human A-375 cells at 0.5 uM by KiNativ Profiling analysis relative to control; type: cell-based
[6] = target: Proto-oncogene tyrosine-protein kinase Src (Homo sapiens, UniProt P12931); experiment: Inhibition of SRC (unknown origin) Lys1 labeling site by KiNativ Profiling analysis
Proto-oncogene tyrosine-protein kinase Src, sequence (P12931 2-536 limits assumed): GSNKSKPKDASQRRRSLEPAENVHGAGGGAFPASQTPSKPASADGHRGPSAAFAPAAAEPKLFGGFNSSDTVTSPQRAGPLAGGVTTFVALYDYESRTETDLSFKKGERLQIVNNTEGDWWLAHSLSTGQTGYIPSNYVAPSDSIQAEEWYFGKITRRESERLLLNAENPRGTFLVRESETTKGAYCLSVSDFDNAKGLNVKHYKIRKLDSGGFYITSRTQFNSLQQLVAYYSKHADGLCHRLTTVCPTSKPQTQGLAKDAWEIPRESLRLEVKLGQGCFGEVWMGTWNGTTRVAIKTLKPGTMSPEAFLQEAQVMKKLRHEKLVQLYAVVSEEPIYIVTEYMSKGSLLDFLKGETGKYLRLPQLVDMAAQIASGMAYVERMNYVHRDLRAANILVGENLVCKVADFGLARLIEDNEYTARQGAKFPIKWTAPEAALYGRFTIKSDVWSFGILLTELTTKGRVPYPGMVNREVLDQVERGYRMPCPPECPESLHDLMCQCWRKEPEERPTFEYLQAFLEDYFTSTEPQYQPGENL

[7] = target: Mitogen-activated protein kinase kinase kinase 11 (Homo sapiens) (UniProt Q16584); experiment: Inhibition of MLK3 Lys2 labeling site in human A-375 cells at 0.5 uM by KiNativ Profiling analysis relative to control; type: cell-based
Mitogen-activated protein kinase kinase kinase 11 (Homo sapiens), sequence (Q16584 whole entry, looked up, the tested form may be a part): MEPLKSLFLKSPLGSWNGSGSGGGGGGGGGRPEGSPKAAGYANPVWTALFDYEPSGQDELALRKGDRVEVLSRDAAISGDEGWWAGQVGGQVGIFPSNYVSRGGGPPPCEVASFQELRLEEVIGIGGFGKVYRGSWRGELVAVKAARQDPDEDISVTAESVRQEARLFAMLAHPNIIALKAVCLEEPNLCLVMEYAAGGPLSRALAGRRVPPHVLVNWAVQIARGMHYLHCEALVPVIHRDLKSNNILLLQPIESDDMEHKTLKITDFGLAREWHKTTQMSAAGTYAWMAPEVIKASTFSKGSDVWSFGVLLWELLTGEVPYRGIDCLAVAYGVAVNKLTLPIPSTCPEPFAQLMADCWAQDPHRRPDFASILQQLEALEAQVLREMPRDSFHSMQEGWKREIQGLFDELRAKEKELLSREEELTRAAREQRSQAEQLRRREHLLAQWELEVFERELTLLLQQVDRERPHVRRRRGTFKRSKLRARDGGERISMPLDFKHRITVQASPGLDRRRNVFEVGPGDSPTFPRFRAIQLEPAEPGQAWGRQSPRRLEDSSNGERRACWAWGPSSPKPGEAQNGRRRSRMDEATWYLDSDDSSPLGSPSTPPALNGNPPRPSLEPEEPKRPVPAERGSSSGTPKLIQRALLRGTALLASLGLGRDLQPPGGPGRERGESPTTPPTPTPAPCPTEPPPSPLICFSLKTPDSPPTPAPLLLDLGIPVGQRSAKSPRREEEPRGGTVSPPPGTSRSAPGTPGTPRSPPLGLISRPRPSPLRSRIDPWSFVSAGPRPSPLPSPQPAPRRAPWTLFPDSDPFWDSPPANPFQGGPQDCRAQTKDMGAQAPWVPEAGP

[8] = target: Tyrosine-protein kinase JAK1 (Homo sapiens) (UniProt P23458); experiment: Inhibition of JAK1 domain2 Lys1 labeling site in human A-375 cells at 5 uM by KiNativ Profiling analysis relative to control; type: cell-based
Tyrosine-protein kinase JAK1 (Homo sapiens), sequence (P23458 whole entry, the tested form may be a part): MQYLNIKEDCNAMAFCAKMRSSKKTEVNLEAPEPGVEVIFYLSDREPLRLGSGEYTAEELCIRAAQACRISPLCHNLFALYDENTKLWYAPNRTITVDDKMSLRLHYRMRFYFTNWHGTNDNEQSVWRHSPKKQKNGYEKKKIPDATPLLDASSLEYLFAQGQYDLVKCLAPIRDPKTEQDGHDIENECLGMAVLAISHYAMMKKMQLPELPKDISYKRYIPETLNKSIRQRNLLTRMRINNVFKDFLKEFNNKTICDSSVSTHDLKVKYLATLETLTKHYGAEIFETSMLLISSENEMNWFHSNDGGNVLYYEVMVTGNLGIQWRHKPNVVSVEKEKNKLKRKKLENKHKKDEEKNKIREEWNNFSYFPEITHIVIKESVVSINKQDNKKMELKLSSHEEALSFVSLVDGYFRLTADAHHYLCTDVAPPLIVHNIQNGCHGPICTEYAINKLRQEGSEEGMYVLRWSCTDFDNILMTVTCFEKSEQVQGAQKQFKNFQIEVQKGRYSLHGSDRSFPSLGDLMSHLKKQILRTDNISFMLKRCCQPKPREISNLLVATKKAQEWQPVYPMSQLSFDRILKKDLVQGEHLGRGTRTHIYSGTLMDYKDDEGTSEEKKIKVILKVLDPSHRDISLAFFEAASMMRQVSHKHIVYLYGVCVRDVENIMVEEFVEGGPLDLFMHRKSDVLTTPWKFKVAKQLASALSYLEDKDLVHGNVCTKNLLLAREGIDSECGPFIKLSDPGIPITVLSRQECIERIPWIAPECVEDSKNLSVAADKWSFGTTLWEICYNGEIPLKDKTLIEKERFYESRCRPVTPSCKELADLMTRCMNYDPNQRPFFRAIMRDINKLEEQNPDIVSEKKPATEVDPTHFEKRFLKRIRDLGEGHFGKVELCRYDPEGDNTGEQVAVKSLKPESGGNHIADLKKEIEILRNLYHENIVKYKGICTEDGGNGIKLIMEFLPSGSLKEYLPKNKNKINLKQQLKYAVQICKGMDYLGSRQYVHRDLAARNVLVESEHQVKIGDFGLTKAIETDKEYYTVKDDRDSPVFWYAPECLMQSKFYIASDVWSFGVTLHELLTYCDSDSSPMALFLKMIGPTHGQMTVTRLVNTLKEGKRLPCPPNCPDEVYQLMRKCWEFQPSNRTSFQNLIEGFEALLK

[9] = target: Cyclin-dependent kinase 17 (Homo sapiens) (UniProt Q00537); experiment: Inhibition of PCTAIRE2 Lys2 labeling site in human A-375 cells at 5 uM by KiNativ Profiling analysis relative to control; type: cell-based
[10] = target: T2, Serine/threonine-protein kinase Nek9 (Homo sapiens) (UniProt Q8TD19); experiment: Inhibition of NEK9 ACT labeling site in human A-375 cells at 0.05 uM by KiNativ Profiling analysis relative to control; type: cell-based
T2 sequence (whole entry): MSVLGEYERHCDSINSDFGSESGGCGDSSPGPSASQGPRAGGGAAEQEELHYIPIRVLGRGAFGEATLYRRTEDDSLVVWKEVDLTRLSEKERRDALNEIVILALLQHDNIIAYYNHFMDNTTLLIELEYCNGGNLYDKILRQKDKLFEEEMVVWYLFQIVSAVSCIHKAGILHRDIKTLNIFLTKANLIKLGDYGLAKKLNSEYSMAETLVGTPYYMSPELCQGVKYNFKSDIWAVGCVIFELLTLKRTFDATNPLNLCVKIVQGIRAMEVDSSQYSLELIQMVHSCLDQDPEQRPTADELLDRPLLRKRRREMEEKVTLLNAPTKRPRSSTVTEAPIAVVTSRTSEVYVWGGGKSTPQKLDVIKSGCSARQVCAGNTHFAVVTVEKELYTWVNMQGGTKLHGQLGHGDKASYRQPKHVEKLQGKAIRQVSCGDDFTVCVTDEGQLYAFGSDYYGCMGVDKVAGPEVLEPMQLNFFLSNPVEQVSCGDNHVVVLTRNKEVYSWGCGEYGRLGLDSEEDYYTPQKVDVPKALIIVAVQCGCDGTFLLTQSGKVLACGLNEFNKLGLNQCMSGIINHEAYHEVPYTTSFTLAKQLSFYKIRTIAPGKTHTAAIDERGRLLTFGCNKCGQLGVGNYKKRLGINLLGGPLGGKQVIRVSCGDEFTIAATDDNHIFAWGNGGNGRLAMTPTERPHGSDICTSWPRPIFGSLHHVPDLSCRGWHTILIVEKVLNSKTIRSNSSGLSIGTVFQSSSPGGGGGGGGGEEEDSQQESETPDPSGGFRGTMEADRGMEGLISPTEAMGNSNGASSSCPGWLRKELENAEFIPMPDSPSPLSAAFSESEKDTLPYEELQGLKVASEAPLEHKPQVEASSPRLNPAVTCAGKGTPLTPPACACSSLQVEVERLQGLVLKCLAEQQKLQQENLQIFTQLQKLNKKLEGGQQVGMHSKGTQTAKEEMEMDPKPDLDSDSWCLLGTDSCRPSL

[11] = target: Dual specificity mitogen-activated protein kinase kinase 1 (Homo sapiens) (UniProt Q02750); experiment: Inhibition of MAP2K1 Lys2 labeling site harbouring DVKPSNILVNSR in human A-375 cells at 0.5 uM by KiNativ Profiling analysis relative to control; type: cell-based
Dual specificity mitogen-activated protein kinase kinase 1 (Homo sapiens), sequence (Q02750 whole entry): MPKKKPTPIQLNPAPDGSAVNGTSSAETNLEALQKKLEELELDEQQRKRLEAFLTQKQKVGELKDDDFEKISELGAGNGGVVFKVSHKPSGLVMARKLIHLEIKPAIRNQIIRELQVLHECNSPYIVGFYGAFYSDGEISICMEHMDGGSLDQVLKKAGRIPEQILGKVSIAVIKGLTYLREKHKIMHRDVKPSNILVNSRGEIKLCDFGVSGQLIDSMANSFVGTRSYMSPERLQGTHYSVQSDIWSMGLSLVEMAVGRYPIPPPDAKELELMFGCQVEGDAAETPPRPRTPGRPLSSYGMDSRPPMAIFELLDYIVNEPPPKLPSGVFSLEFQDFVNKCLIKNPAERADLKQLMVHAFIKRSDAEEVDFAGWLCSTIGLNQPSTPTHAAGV

[12] = target: Serine/threonine-protein kinase 25 (Homo sapiens) (UniProt O00506); experiment: Inhibition of YSK1 ACT labeling site in human A-375 cells at 0.05 uM by KiNativ Profiling analysis relative to control; type: cell-based
[13] = target: Tyrosine-protein kinase Fyn (Homo sapiens) (UniProt P06241); experiment: Inhibition of FYN ACT labeling site in human A-375 cells at 5 uM by KiNativ Profiling analysis relative to control; type: cell-based
[14] = target: Tyrosine-protein kinase Fer (Homo sapiens, UniProt P16591); experiment: Inhibition of FER Lys1 labeling site in human A-375 cells at 0.5 uM by KiNativ Profiling analysis relative to control; type: cell-based
[15] = target: Tyrosine-protein kinase ABL1 (Homo sapiens, UniProt P00519); experiment: Inhibition of ABL ACT labeling site in human Huh-7 cell lysate at 1 uM by KiNativ Profiling analysis relative to control; type: subcellular
Tyrosine-protein kinase ABL1, sequence (P00519 whole entry): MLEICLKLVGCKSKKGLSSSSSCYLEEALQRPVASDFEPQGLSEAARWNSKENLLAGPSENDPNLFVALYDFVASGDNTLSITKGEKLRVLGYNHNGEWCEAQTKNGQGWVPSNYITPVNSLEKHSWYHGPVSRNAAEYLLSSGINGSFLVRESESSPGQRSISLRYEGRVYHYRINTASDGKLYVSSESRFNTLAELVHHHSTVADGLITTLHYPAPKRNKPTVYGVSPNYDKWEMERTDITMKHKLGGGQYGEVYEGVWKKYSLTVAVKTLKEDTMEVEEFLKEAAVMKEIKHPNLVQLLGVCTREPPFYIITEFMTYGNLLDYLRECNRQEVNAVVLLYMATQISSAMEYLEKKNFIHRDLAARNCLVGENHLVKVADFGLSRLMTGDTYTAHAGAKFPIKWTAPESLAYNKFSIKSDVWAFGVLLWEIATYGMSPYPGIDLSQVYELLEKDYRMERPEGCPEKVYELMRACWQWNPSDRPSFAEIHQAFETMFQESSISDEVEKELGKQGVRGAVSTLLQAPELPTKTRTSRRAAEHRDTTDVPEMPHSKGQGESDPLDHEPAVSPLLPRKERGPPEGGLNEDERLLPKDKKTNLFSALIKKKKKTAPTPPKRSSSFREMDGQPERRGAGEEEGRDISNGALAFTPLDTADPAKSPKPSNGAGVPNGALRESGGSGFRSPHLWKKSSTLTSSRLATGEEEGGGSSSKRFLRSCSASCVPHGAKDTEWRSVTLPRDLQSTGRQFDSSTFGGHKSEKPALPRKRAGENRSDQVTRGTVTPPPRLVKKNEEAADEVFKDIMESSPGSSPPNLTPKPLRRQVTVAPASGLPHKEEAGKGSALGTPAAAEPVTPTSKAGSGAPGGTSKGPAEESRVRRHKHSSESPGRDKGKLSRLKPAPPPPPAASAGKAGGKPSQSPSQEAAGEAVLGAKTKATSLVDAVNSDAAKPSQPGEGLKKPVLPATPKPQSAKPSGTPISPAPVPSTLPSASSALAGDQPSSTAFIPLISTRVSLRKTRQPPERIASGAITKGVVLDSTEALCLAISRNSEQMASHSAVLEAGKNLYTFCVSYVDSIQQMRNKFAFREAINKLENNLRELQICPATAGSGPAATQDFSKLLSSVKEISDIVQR

Cyclin-dependent kinase 10 (Homo sapiens), sequence (Q15131 whole entry): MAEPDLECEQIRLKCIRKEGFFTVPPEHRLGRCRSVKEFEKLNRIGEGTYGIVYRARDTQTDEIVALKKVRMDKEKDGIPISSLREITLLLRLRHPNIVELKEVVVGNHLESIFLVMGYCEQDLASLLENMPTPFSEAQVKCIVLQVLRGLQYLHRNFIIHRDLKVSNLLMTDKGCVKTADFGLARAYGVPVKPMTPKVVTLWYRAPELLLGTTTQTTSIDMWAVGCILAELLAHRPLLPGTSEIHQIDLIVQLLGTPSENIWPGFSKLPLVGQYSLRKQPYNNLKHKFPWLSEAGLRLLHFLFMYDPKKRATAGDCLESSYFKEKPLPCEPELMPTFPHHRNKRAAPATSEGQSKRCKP

CCN1CCN(Cc2ccc(NC(=O)c3ccc(C)c(/C=C/c4cnc5[nH]ccc5c4OC)c3)cc2C(F)(F)F)CC1
inhibition [1]: 11.5%
inhibition [2]: 25.2%
inhibition [3]: 48.1%
inhibition [4]: 12.9%
inhibition [5]: 15.3%
IC50 [6]: 0.204 µM
inhibition [7]: 10.5%
inhibition [8]: 73.4%
inhibition [9]: 27.8%
inhibition [10]: -4.6%
inhibition [11]: 1.8%
inhibition [12]: 13.5%
inhibition [13]: > 99%
inhibition [14]: 30%

CCN1CCN(Cc2ccc(NC(=O)c3ccc(C)c(Oc4ccnc5[nH]ccc45)c3)cc2C(F)(F)F)CC1
inhibition [1]: 65.4%
inhibition [2]: 86.2%
inhibition [3]: 70.8%
inhibition [4]: 2%
inhibition [5]: 11.4%
IC50 [6]: 0.113 µM
inhibition [7]: 0.3%
inhibition [8]: 97.6%
inhibition [9]: 87%
inhibition [10]: 8.1%
inhibition [11]: -3.9%
inhibition [12]: 22.4%
inhibition [13]: 89.6%
inhibition [14]: 87%

CNc1cc(Oc2cc(C(=O)Nc3cc(-n4cnc(C)c4)cc(C(F)(F)F)c3)ccc2C)ncn1
inhibition [15]: 59.7%

CNc1cc(Oc2cc(C(=O)Nc3cc(N4CCN(C)CC4)cc(C(F)(F)F)c3)ccc2C)ncn1
inhibition [15]: 49.4%
